Laboratory results: ChEMBL document CHEMBL1157671, “Synthesis and biological evaluation of trifluralin analogues as antileishmanial agents” (Bioorg Med Chem, 2010)

Experiments:
[1] = Cytotoxicity against human RBC assessed as hemolysis at 100 uM after 1 hr by microplate reader method; assay type: cell-based, Erythrocyte; settings: red blood cells (RBC), read-out: Activity
Outline: (§1)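 Washed RBCs from EDTA blood of healthy donors mixed 1:1 with compound in PBS (100 to 6.25 μM), 1 h at 37 °C, then centrifuged. Supernatant absorbance at 550 nm, reference 620 nm; % hemolysis = (A − A0)/(Amax − A0) × 100, PBS background, water as 100%. Triplicates.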

Leishmania infantum [2] = experiment: Antileishmanial activity against Leishmania infantum MHOM/TN/80/IPT1/LEM 235 promastigotes after 72 hrs by propidium iodide and SYBR14 satining-base flow cytometry; assay type: functional, organism-based; settings: MHOM/TN/80/IPT1/LEM 235, 72 h
Outline: (§2)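 Promastigotes grown in RPMI 1640 with 10% FCS, L-glutamine and antibiotics at 26 °C; seeded at 1×10^6 cells/mL with compound (DMSO/ethanol 50:50 stock, 2-fold dilutions 100 to 0.8 μM in medium) at 26 °C for 72 h. Stained with 12 μM PI and 100 nM SYBR-14 in HEPES-buffered saline with 10% BSA; live/dead read by flow cytometry. IC50 ± σ by sigmoidal regression, three independent experiments.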

[3] = Cytotoxicity against human RBC assessed as hemolysis after 1 hr by microplate reader method; assay type: cell-based, Erythrocyte; settings: red blood cells (RBC); outline: as §1
Leishmania donovani = experiment: Antileishmanial activity against Leishmania donovani MHOM/IN/80/DD8/LEM 703 promastigotes after 72 hrs by propidium iodide and SYBR14 satining-base flow cytometry; assay type: functional, organism-based; settings: MHOM/IN/80/DD8/LEM 703, 72 h; outline: as §2
[4] = Aqueous solubility in water by UV spectrophotometry; settings: buffer
[5] = Ratio of miltefosine HC50 to compound HC50 for human RBC; assay type: cell-based, Erythrocyte; settings: red blood cells (RBC), read-out: Ratio IC50
Leishmania infantum [6] = experiment: Antileishmanial activity against Leishmania infantum A1 amastigotes infected in human THP1 cells assessed as reduction in intracellular parasite load after 48 hrs by Giemsa staining; assay type: functional, organism-based; settings: A1, THP-1, 48 h
Outline: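 THP-1 differentiated with 1 μM retinoic acid for 72 h, then infected overnight with L. infantum promastigotes at 8:1 parasite/cell, 37 °C/5% CO2. Free parasites removed over Histopaque 1077; cells at 4 × 10^5/mL exposed to compound 48 h at 37 °C/5% CO2. Infected cells counted microscopically after Giemsa staining; IC50 ± σ by sigmoidal regression, three independent experiments.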

[7] = Cytotoxicity against human THP1 cells after 48 hrs by propidium iodide and SYBR14 satining-base flow cytometry; assay type: cell-based; settings: THP-1 cells
Outline: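 THP-1 cells at 1×10^6 cells/mL treated with compound (50 to 1.56 μM); stained with 12 μM PI and 100 nM SYBR-14 and live/dead ratio read by flow cytometry (488 nm laser; 545 and 645 nm emission). Incubation time given as 72 h in methods, 48 h in figure legend. Triplicates; CC50 derived from dose–response.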

Leishmania infantum [8] = experiment: Ratio of miltefosine IC50 to compound IC50 for Leishmania infantum A1 amastigotes infected in human THP1 cells; assay type: functional, THP-1

IC50 (Leishmania infantum [2]) [µM] | IC50 (Leishmania donovani) [µM] | solubility [4] [ppm] | IC50 (Leishmania infantum [6]) [nM] | Structure (SMILES) | hemolysis at 1 h, 100 µM [1] [%] | HC50 at 1 h [3] [µM] | selectivity ratio [5] | CC50 at 48 h [7] [µM] | Ratio IC50 (Leishmania infantum [8])
> 100 | > 100 | 72.3 | > 50000 | CCCN(CCO)c1c([N+](=O)[O-])cc(C(F)(F)F)cc1[N+](=O)[O-] | 0.2 | > 100 | 2 | > 50 | 
 |  | 0.8 | > 50000 | O=[N+]([O-])c1cc(C(F)(F)F)cc([N+](=O)[O-])c1N1CCCCC1 | 1.2 | > 100 | 2 | > 50 | 
> 100 | > 100 | 4.6 | 7300 | CN(C)c1c([N+](=O)[O-])cc(C(F)(F)F)cc1[N+](=O)[O-] | 0 | > 100 | 2 | > 50 | 
 |  | 0.1 | 9100 | O=[N+]([O-])c1cc(C(F)(F)F)cc([N+](=O)[O-])c1NC1CCCCC1 | 1.1 | > 100 | 2 | > 50 | 
2.2 | 0.6 | 11.4 | 1800 | O=[N+]([O-])c1cc(C(F)(F)F)cc([N+](=O)[O-])c1Nc1ccc(O)cc1 | 1.4 | > 100 | 2 | 40 | 
 |  | 9.5 | 2200 | O=[N+]([O-])c1cc(C(F)(F)F)cc([N+](=O)[O-])c1Nc1cccc(O)c1 | 1.4 | > 100 | 2 | 35 | 
 |  | 5.7 | > 50000 | CCCCCCN(CCO)c1c([N+](=O)[O-])cc(C(F)(F)F)cc1[N+](=O)[O-] | 0.7 | > 100 | 2 | 10 | 
> 100 | > 100 | 157.4 | > 50000 | CCN(CCO)c1c([N+](=O)[O-])cc(C(F)(F)F)cc1[N+](=O)[O-] | 0.4 | > 100 | 2 | > 50 | 
 |  |  | 2700 | CCCCCCCCCCCCCCCCOP(=O)([O-])OCC[N+](C)(C)C [MILTEFOSINE] |  | 38.3 |  | 28.6 | 
> 100 | > 100 | 22.6 | 1200 | CCCCN(CCO)c1c([N+](=O)[O-])cc(C(F)(F)F)cc1[N+](=O)[O-] | 0.5 | > 100 | 2 | > 50 | 2.5
> 100 | > 100 | 18.6 | 500 | O=[N+]([O-])c1cc(C(F)(F)F)cc([N+](=O)[O-])c1N1CCOCC1 | 0.3 | > 100 | 2 | > 50 | 5
 |  | 20 | 1100 | O=[N+]([O-])c1cc(C(F)(F)F)cc([N+](=O)[O-])c1Nc1ccccc1O | 1.2 | > 100 | 2 | > 50 | 2.5
 |  | 6 | > 50000 | CCCCCN(CCO)c1c([N+](=O)[O-])cc(C(F)(F)F)cc1[N+](=O)[O-] | 0.8 | > 100 | 2 | > 50 | 

Structure (SMILES) | IC50 (Leishmania infantum [2]) [µM] | IC50 (Leishmania donovani) [µM] | solubility [4] [ppm] | IC50 (Leishmania infantum [6]) [nM] | hemolysis at 1 h, 100 µM [1] [%] | HC50 at 1 h [3] [µM] | selectivity ratio [5] | CC50 at 48 h [7] [µM] | Ratio IC50 (Leishmania infantum [8])
CCCN(CCC)c1c([N+](=O)[O-])cc(C(F)(F)F)cc1[N+](=O)[O-] [TRIFLURALIN] | > 100 | > 100 | 0.5 | > 50000 | 1.3 | > 100 | 2 | > 50 | 
